Activity calls are given as the source filed them. The calls are words filed in the database; no cut-off is given here.
Tested on: BJ
Assay: Selectivity index, ratio of IC50 for human BJ cells to IC50 for human CEM-DNR cells
Format: functional
Conditions: not given

SMILES	Ratio IC50
O=C(N/N=C/c1ccccc1O)c1ccc2c3c(ccc2c1)N1Cc2c(ccc4cc(C(=O)N/N=C/c5ccccc5O)ccc24)N(C3)C1	0.1
COC(=O)c1ccc(O)c(/C=N/NC(=O)c2ccc3c4c(ccc3c2)N2Cc3c(ccc5cc(C(=O)N/N=C/c6cc(C(=O)OC)ccc6O)ccc35)N(C4)C2)c1	3.2

Tested on: CEM-DNR
Assay: Selectivity index, ratio of IC50 for human MRC5 cells to IC50 for human CEM-DNR cells
Format: functional
Conditions: not given

SMILES	Ratio IC50
O=C(N/N=C/c1ccccc1O)c1ccc2c3c(ccc2c1)N1Cc2c(ccc4cc(C(=O)N/N=C/c5ccccc5O)ccc24)N(C3)C1	0.1
COC(=O)c1ccc(O)c(/C=N/NC(=O)c2ccc3c4c(ccc3c2)N2Cc3c(ccc5cc(C(=O)N/N=C/c6cc(C(=O)OC)ccc6O)ccc35)N(C4)C2)c1	3.2

Tested on: MRC5
Assay: Selectivity index, ratio of IC50 for human MRC5 cells to IC50 for human K562-TAX cells
Format: functional
Conditions: not given

SMILES	Ratio IC50
O=C(N/N=C/c1ccccc1O)c1ccc2c3c(ccc2c1)N1Cc2c(ccc4cc(C(=O)N/N=C/c5ccccc5O)ccc24)N(C3)C1	0.4
COC(=O)c1ccc(O)c(/C=N/NC(=O)c2ccc3c4c(ccc3c2)N2Cc3c(ccc5cc(C(=O)N/N=C/c6cc(C(=O)OC)ccc6O)ccc35)N(C4)C2)c1	4.3

Tested on: A549
Assay: Selectivity index, ratio of IC50 for human MRC5 cells to IC50 for human A549 cells
Format: functional
Conditions: not given

SMILES	Ratio IC50
O=C(N/N=C/c1ccccc1O)c1ccc2c3c(ccc2c1)N1Cc2c(ccc4cc(C(=O)N/N=C/c5ccccc5O)ccc24)N(C3)C1	0.3
COC(=O)c1ccc(O)c(/C=N/NC(=O)c2ccc3c4c(ccc3c2)N2Cc3c(ccc5cc(C(=O)N/N=C/c6cc(C(=O)OC)ccc6O)ccc35)N(C4)C2)c1	7.7

Tested on: HCT-116
Assay: Selectivity index, ratio of IC50 for human MRC5 cells to IC50 for human p53-/- HCT116 cells
Format: functional
Conditions: not given

SMILES	Ratio IC50
O=C(N/N=C/c1ccccc1O)c1ccc2c3c(ccc2c1)N1Cc2c(ccc4cc(C(=O)N/N=C/c5ccccc5O)ccc24)N(C3)C1	1.7
COC(=O)c1ccc(O)c(/C=N/NC(=O)c2ccc3c4c(ccc3c2)N2Cc3c(ccc5cc(C(=O)N/N=C/c6cc(C(=O)OC)ccc6O)ccc35)N(C4)C2)c1	9.7

Tested on: A549
Assay: Cytostatic activity against human A549 cells after 72 hrs by MTT assay
Format: functional, cell-based
Conditions: A549, 72 h
Method in brief: (§1)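 Cells were seeded at 25,000–30,000 per well and pre-incubated for 24 h at 37°C in 5% CO2. Four-fold compound dilutions were added in duplicate and incubated for 72 h. MTT was added for 1–4 h, and formazan was dissolved in 10% aq SDS (pH 5.5) overnight at 37°C. OD was read at 540 nm. IC50 came from dose-response curves, mean ± SD of eight independent experiments.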

SMILES	IC50
O=C(N/N=C/c1ccccc1O)c1ccc2c3c(ccc2c1)N1Cc2c(ccc4cc(C(=O)N/N=C/c5ccccc5O)ccc24)N(C3)C1	0.98 µM
COC(=O)c1ccc(O)c(/C=N/NC(=O)c2ccc3c4c(ccc3c2)N2Cc3c(ccc5cc(C(=O)N/N=C/c6cc(C(=O)OC)ccc6O)ccc35)N(C4)C2)c1	11.9 µM

Tested on: BJ
Assay: Cytostatic activity against human BJ cells after 72 hrs by MTT assay
Format: ADME, cell-based
Conditions: not given
Method in brief: as §1

SMILES	IC50
O=C(N/N=C/c1ccccc1O)c1ccc2c3c(ccc2c1)N1Cc2c(ccc4cc(C(=O)N/N=C/c5ccccc5O)ccc24)N(C3)C1	0.27 µM
COC(=O)c1ccc(O)c(/C=N/NC(=O)c2ccc3c4c(ccc3c2)N2Cc3c(ccc5cc(C(=O)N/N=C/c6cc(C(=O)OC)ccc6O)ccc35)N(C4)C2)c1	87.4 µM

Tested on: CCRF-CEM
Assay: Induction of apoptosis in human CCRF-CEM cells assessed as apoptotic cells at 5 times IC50 after 24 hrs by propidium iodide staining-based flow cytometry
Format: functional
Conditions: not given
Method in brief: (§2)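 Cells were then fixed in 70% ethanol, washed in hypotonic citrate buffer, treated with RNase (50 µg/mL) and stained with propidium iodide. Flow cytometry used a 488 nm laser. Apoptosis was scored as the percentage of particles with propidium content below G0/G1.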

SMILES	Activity
O=C(N/N=C/c1ccccc1O)c1ccc2c3c(ccc2c1)N1Cc2c(ccc4cc(C(=O)N/N=C/c5ccccc5O)ccc24)N(C3)C1	50.23%
COC(=O)c1ccc(O)c(/C=N/NC(=O)c2ccc3c4c(ccc3c2)N2Cc3c(ccc5cc(C(=O)N/N=C/c6cc(C(=O)OC)ccc6O)ccc35)N(C4)C2)c1	14.56%

Tested on: CCRF-CEM
Assay: Cell cycle arrest in human CCRF-CEM cells assessed as accumulation at G2/M phase at IC50 after 24 hrs by propidium iodide staining-based flow cytometry
Format: functional
Conditions: not given
Method in brief: as §2

SMILES	Activity
O=C(N/N=C/c1ccccc1O)c1ccc2c3c(ccc2c1)N1Cc2c(ccc4cc(C(=O)N/N=C/c5ccccc5O)ccc24)N(C3)C1	19.09%
COC(=O)c1ccc(O)c(/C=N/NC(=O)c2ccc3c4c(ccc3c2)N2Cc3c(ccc5cc(C(=O)N/N=C/c6cc(C(=O)OC)ccc6O)ccc35)N(C4)C2)c1	12.83%

Tested on: CCRF-CEM
Assay: Cell cycle arrest in human CCRF-CEM cells assessed as accumulation at G2/M phase at 5 times IC50 after 24 hrs by propidium iodide staining-based flow cytometry
Format: functional
Conditions: not given
Method in brief: as §2

SMILES	Activity
O=C(N/N=C/c1ccccc1O)c1ccc2c3c(ccc2c1)N1Cc2c(ccc4cc(C(=O)N/N=C/c5ccccc5O)ccc24)N(C3)C1	18.92%
COC(=O)c1ccc(O)c(/C=N/NC(=O)c2ccc3c4c(ccc3c2)N2Cc3c(ccc5cc(C(=O)N/N=C/c6cc(C(=O)OC)ccc6O)ccc35)N(C4)C2)c1	13.26%

Tested on: CCRF-CEM
Assay: Induction of apoptosis in human CCRF-CEM cells assessed as mitotic cells at IC50 after 24 hrs by pH3Ser10+ labeling-based flow cytometry
Format: functional
Conditions: not given

SMILES	Activity
O=C(N/N=C/c1ccccc1O)c1ccc2c3c(ccc2c1)N1Cc2c(ccc4cc(C(=O)N/N=C/c5ccccc5O)ccc24)N(C3)C1	0.62%
COC(=O)c1ccc(O)c(/C=N/NC(=O)c2ccc3c4c(ccc3c2)N2Cc3c(ccc5cc(C(=O)N/N=C/c6cc(C(=O)OC)ccc6O)ccc35)N(C4)C2)c1	1.19%

Tested on: CCRF-CEM
Assay: Induction of apoptosis in human CCRF-CEM cells assessed as inhibition of DNA synthesis at IC50 after 24 hrs by propidium iodide/BrdU staining by flow cytometry
Format: functional
Design: scale not given: the % may be the effect or the level left
Conditions: not given

SMILES	Activity
O=C(N/N=C/c1ccccc1O)c1ccc2c3c(ccc2c1)N1Cc2c(ccc4cc(C(=O)N/N=C/c5ccccc5O)ccc24)N(C3)C1	50.71%
COC(=O)c1ccc(O)c(/C=N/NC(=O)c2ccc3c4c(ccc3c2)N2Cc3c(ccc5cc(C(=O)N/N=C/c6cc(C(=O)OC)ccc6O)ccc35)N(C4)C2)c1	46.43%

Tested on: CCRF-CEM
Assay: Induction of apoptosis in human CCRF-CEM cells assessed as inhibition of DNA synthesis at 5 times IC50 after 24 hrs by propidium iodide/BrdU staining by flow cytometry
Format: functional
Design: scale not given: the % may be the effect or the level left
Conditions: not given

SMILES	Activity
O=C(N/N=C/c1ccccc1O)c1ccc2c3c(ccc2c1)N1Cc2c(ccc4cc(C(=O)N/N=C/c5ccccc5O)ccc24)N(C3)C1	5.94%
COC(=O)c1ccc(O)c(/C=N/NC(=O)c2ccc3c4c(ccc3c2)N2Cc3c(ccc5cc(C(=O)N/N=C/c6cc(C(=O)OC)ccc6O)ccc35)N(C4)C2)c1	54.61%

Tested on: CCRF-CEM
Assay: Induction of apoptosis in human CCRF-CEM cells assessed as inhibition of RNA synthesis at 5 times IC50 after 24 hrs by propidium iodide/BrU staining by flow cytometry
Format: functional
Design: scale not given: the % may be the effect or the level left
Conditions: not given

SMILES	Activity
O=C(N/N=C/c1ccccc1O)c1ccc2c3c(ccc2c1)N1Cc2c(ccc4cc(C(=O)N/N=C/c5ccccc5O)ccc24)N(C3)C1	83.92%
COC(=O)c1ccc(O)c(/C=N/NC(=O)c2ccc3c4c(ccc3c2)N2Cc3c(ccc5cc(C(=O)N/N=C/c6cc(C(=O)OC)ccc6O)ccc35)N(C4)C2)c1	21.03%

Tested on: Pichia kudriavzevii
Assay: Antifungal activity against Candida crusei up to 200 uM after 24 to 48 hrs by broth microdilution method
Format: functional, organism-based
Conditions: not given

SMILES	Activity
O=C(N/N=C/c1ccccc1O)c1ccc2c3c(ccc2c1)N1Cc2c(ccc4cc(C(=O)N/N=C/c5ccccc5O)ccc24)N(C3)C1	inactive
COC(=O)c1ccc(O)c(/C=N/NC(=O)c2ccc3c4c(ccc3c2)N2Cc3c(ccc5cc(C(=O)N/N=C/c6cc(C(=O)OC)ccc6O)ccc35)N(C4)C2)c1	inactive

Tested on: not listed separately
Assay: Metal chelating activity of the compound assessed as formation of Fe3+ complex by UV-vis spectrometry
Format: physicochemical
Conditions: not given

SMILES	Activity
O=C(N/N=C/c1ccccc1O)c1ccc2c3c(ccc2c1)N1Cc2c(ccc4cc(C(=O)N/N=C/c5ccccc5O)ccc24)N(C3)C1	Active
COC(=O)c1ccc(O)c(/C=N/NC(=O)c2ccc3c4c(ccc3c2)N2Cc3c(ccc5cc(C(=O)N/N=C/c6cc(C(=O)OC)ccc6O)ccc35)N(C4)C2)c1	Active

Tested on: not listed separately
Assay: Metal chelating activity of the compound assessed as formation of Zn2+ complex by UV-vis spectrometry
Format: physicochemical
Conditions: not given

SMILES	Activity
O=C(N/N=C/c1ccccc1O)c1ccc2c3c(ccc2c1)N1Cc2c(ccc4cc(C(=O)N/N=C/c5ccccc5O)ccc24)N(C3)C1	Active
COC(=O)c1ccc(O)c(/C=N/NC(=O)c2ccc3c4c(ccc3c2)N2Cc3c(ccc5cc(C(=O)N/N=C/c6cc(C(=O)OC)ccc6O)ccc35)N(C4)C2)c1	Active

Tested on: not listed separately
Assay: Metal chelating activity of the compound assessed as formation of Mn2+ complex by UV-vis spectrometry
Format: physicochemical
Conditions: not given

SMILES	Activity
O=C(N/N=C/c1ccccc1O)c1ccc2c3c(ccc2c1)N1Cc2c(ccc4cc(C(=O)N/N=C/c5ccccc5O)ccc24)N(C3)C1	Not Active
COC(=O)c1ccc(O)c(/C=N/NC(=O)c2ccc3c4c(ccc3c2)N2Cc3c(ccc5cc(C(=O)N/N=C/c6cc(C(=O)OC)ccc6O)ccc35)N(C4)C2)c1	Not Active

Tested on: Nucleic Acid
Assay: Binding affinity to DNA (unknown origin) assessed as DNA intercalation by UV-visible spectrophotometry
Format: nucleic-acid assay
Conditions: not given

SMILES	Activity
O=C(N/N=C/c1ccccc1O)c1ccc2c3c(ccc2c1)N1Cc2c(ccc4cc(C(=O)N/N=C/c5ccccc5O)ccc24)N(C3)C1	inactive
COC(=O)c1ccc(O)c(/C=N/NC(=O)c2ccc3c4c(ccc3c2)N2Cc3c(ccc5cc(C(=O)N/N=C/c6cc(C(=O)OC)ccc6O)ccc35)N(C4)C2)c1	inactive

Tested on: Nucleic Acid
Assay: Binding affinity to DNA (unknown origin) assessed as DNA intercalation by UV-visible spectrophotometry in presence of Co2+
Format: nucleic-acid assay
Conditions: not given

SMILES	Activity
O=C(N/N=C/c1ccccc1O)c1ccc2c3c(ccc2c1)N1Cc2c(ccc4cc(C(=O)N/N=C/c5ccccc5O)ccc24)N(C3)C1	Active
COC(=O)c1ccc(O)c(/C=N/NC(=O)c2ccc3c4c(ccc3c2)N2Cc3c(ccc5cc(C(=O)N/N=C/c6cc(C(=O)OC)ccc6O)ccc35)N(C4)C2)c1	Active

From ChEMBL document CHEMBL3400013, “Synthesis and biological activity evaluation of hydrazone derivatives based on a Tröger's base skeleton” (Bioorg Med Chem, 2015)
